Here are results for seven compounds from article PMC8311649 (Journal of Medicinal Chemistry, 2021).

Series [1] has as its system E. coli expressing TEM-1 + CTX-M-15, CTX-M-15, or KPC-2 + SHV-12. Kind of series: Murine ascending UTI model. Set-up: species or system C3H/HeJ mice. The settings on record: mouse, in vivo.
Series [2] is described as follows: Metabolic stability across all matrixes and species. The format is in vitro ADME. Conditions: CD-1 (mouse), Sprague-Dawley (rat), beagle (dog), cynomolgus monkey, human, intestinal S9, liver S9 and plasma.
Series [3] in a line: Bidirectional permeability through Caco-2 monolayers. It is filed as in vitro ADME, human. Conditions: human, Caco-2, pH 7.4, recovery (%), 5 µM, 120 minutes. (In general: Caco-2 monolayers are a common model of the intestinal barrier.)
Series [4] concerns Caco-2 cell monolayers. The description is as above. It is filed as in vitro ADME, human. Conditions: for significant efflux: from ER and Papp (B-to-A); for absorption potential classification: from Papp (A-to-B).
The test system of series [5] is strains expressing class C and OXA-48 β-lactamases. Kind of series: Ceftibuten rescue against representative ceftibuten-resistant strains. The format is cell-based, K. pneumoniae and E. coli. The settings on record: ceftibuten fixed at 1 μg/mL. The procedure, abridged:
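Clinical isolates of E. coli and K. pneumoniae carrying the named β-lactamase classes were tested with ceftibuten held at 1 μg/mL. The value is the minimum concentration of the β-lactamase inhibitor that restores ceftibuten antibacterial activity.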

The target in series [6] is SHV-5 (class A) (Klebsiella pneumoniae, UniProt P0A3M1). Kind of series: β-lactamase inhibition assay, SHV-5. The format is biochemical.
Sequence of SHV-5 (class A) (P0A3M1 22-286, species assumed): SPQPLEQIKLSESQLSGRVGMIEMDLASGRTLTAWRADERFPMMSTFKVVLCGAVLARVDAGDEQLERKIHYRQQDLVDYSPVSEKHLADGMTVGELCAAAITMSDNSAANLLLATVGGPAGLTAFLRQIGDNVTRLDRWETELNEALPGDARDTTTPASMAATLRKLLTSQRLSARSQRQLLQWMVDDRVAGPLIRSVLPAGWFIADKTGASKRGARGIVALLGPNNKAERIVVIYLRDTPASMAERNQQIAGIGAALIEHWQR
Series [7] in a line: Oral bioavailability PK screening in rats. The format is in vivo. Conditions: rat; oral gavage; dose not given. Put shortly: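 Rats were dosed orally with the ester prodrug. F is percent absolute oral bioavailability, corrected for the molecular-weight difference between prodrug and parent.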
Series [8] can be described thus: Metabolic stability, plasma. It is filed as in vitro ADME. Conditions: human.
Series [9] in a line: Metabolite profiling in cryopreserved hepatocytes. The format is in vitro ADME. The settings on record: all species.

Take `Nc1nc(/C(=C/CC(=O)O)C(=O)N[C@@H]2C(=O)N3C(C(=O)O)=CCS[C@H]23)cs1` [CTB, ceftibuten]: in series [1], the “cfu reductions in the bladder” value is recorded as at most 2 log10 and the “cfu reductions in urine” value is given as at most 2 log10. In addition, in [1] (sc), the “cfu reductions in the kidneys” value is recorded as “minimal cfu reductions”.
In the case of `CCC(=O)N[C@H]1Cc2cccc(C(=O)O)c2OB1O` [compound 5, (R)-2-Hydroxy-3-propionamido-3,4-dihydro-2H-benzo[e][1,2]oxaborinine-8-carboxylic Acid], the half-life (in general, the time needed for the level to fall by half in the phase considered) at 3 µM in series [2] was above 120 min. In series [3] (A-to-B), this compound displayed a recovery at 120 min, 5 µM of 103%. This compound also displayed a recovery at 120 min, 5 µM in series [3] (B-to-A) of 106%. Also, in series [4], the significant efflux entry is “no” and the absorption potential classification result is “low (Papp (A-to-B) < 1.0 × 10^–6 cm/s: low)”.
Consider `O=C(CCC(F)(F)F)N[C@H]1Cc2cccc(C(=O)O)c2OB1O` [compound 7, (R)-2-Hydroxy-3-(4,4,4-trifluorobutanamido)-3,4-dihydro-2H-benzo[e][1,2]oxaborinine-8-carboxylic Acid], for which, in series [5], the “activity rescuing ceftibuten (in words)” value was “reduced activity”.
Still for that read-out and setting: next, `C#CCCC(=O)N[C@H]1Cc2cccc(C(=O)O)c2OB1O` [compound 12, (R)-2-Hydroxy-3-(pent-4-ynamido)-3,4-dihydro-2H-benzo[e][1,2]oxaborinine-8-carboxylic Acid]: “reduced activity”.
`CC(F)(F)CCC(=O)N[C@H]1Cc2cccc(C(=O)O)c2OB1O` [compound 14, (R)-3-(4,4-Difluoropentanamido)-2-hydroxy-3,4-dihydro-2H-benzo[e][1,2]oxaborinine-8-carboxylic Acid]: in series [6], the IC50 (in general, the concentration needed to halve the response being measured) came to 6 nM. The “activity rescuing ceftibuten (in words)” value in [5] was “reduced activity”.
For `CCC(=O)N[C@H]1Cc2cccc(C(=O)OCOC(=O)C(C)(C)C)c2OB1O` [compound 20, (Pivaloyloxy)methyl (R)-2-Hydroxy-3-propionamido-3,4-dihydro-2H-benzo[e][1,2]oxaborinine-8-carboxylate], in series [7], the “oral bioavailability (F) in rats” value was “highest oral bioavailability”.
On to `CCC(=O)N[C@H]1Cc2cccc(C(=O)OCOC(=O)C(CC)CC)c2OB1O` [compound 36, ((2-Ethylbutanoyl)oxy)methyl (R)-2-Hydroxy-3-propionamido-3,4-dihydro-2H-benzo[e][1,2]oxaborinine-8-carboxylate], for which the “oral bioavailability (F) in rats” value in series [7] is on record as “highest oral bioavailability”. The half-life at 3 µM in series [8] was around 11 min. The “parent remaining after hepatocyte incubation” value in series [9] (2 µM and 20 µM, 37 °C, 240 min) is 0–5%. Further, in series [9] (metabolite identified as 5 (hydrolysis)), the “metabolites detected after hepatocyte incubation” value is given as “one metabolite”. The compound also came in with a recovery at 120 min, 5 µM in [3] (A-to-B) of 90%. This compound also registered a recovery at 120 min, 5 µM in [3] (B-to-A) of 98%. Also, in series [4], the significant efflux entry is “yes (ER ≥ 2.0 and Papp (B-to-A) ≥ 1.0 × 10^–6 cm/s)”; the absorption potential classification result was “high (Papp (A-to-B) ≥ 1.0 × 10^–6 cm/s: high)”.
